Columns and labels:
Format in all cases: functional
[1] = In vitro percent inhibition of LPS induced B-cell proliferation at the dose 1 ug/mL
Method in brief: (§1)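 Splenocyte single-cell suspension (red cells lysed, 0.16 M NH4Cl-Tris), RPMI-1640 + 10% FBS, 2.5×10^6/mL; LPS 10 µg/mL stimulation with drug at final 1, 10 or 100 µg/mL, triplicate wells; cultured 72 h, 37 °C, [3H]thymidine pulse 0.5 µCi last 16 h, β-counting; %inhibition = (control mean − drug mean)/control mean.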

[2] = In vitro percent inhibition of ConA induced T-cell proliferation at the dose 1 ug/mL
Method in brief: (§2)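 Spleen cells sieved to single-cell suspension, red cells lysed with 0.16 M NH4Cl-Tris, washed, in RPMI-1640 + 10% FBS; seeded at 2.5×10^6/mL, stimulated with ConA 0.5 µg/mL, drug final 1, 10 or 100 µg/mL, triplicates; 72 h at 37 °C, [3H]thymidine 0.5 µCi for final 16 h; cpm counted; %inhibition = (control − drug)/control.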

[3] = In vitro percent inhibition of LPS induced B-cell proliferation at the dose 10 ug/mL; method in brief: as §1
[4] = In vitro percent inhibition of ConA induced T-cell proliferation at the dose 10 ug/mL; method in brief: as §2
[5] = In vitro percent inhibition of LPS induced B-cell proliferation at the dose 100 ug/mL; method in brief: as §1
[6] = In vitro percent inhibition of ConA induced T-cell proliferation at the dose 100 ug/mL; method in brief: as §2
[7] = target: T1, Tumor necrosis factor (Mus musculus) (UniProt P06804); assay: In vitro percent inhibition of tumor necrosis factor, alpha secreted by macrophage at the dose 1 ug/mL
T1 sequence (whole entry): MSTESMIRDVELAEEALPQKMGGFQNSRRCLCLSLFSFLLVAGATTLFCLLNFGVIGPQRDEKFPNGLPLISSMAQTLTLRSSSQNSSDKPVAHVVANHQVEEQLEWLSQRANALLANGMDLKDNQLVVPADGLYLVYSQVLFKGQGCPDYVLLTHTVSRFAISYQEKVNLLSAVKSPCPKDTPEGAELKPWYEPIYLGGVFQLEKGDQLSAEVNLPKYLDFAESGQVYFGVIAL
Method in brief: (§3)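 RAW264.7 macrophages in RPMI 1640 with 10% FCS, 2 mM glutamine, gentamycin; seeded 2×10^5/mL, grown ~3 days to confluence at 37 °C, 5% CO2; LPS 10 µg/mL plus drug at final 1, 10 or 100 µg/mL for 24 h; supernatant TNF-α by ELISA; %inhibition = (control mean − drug mean)/control mean.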

[8] = target: T1, Tumor necrosis factor (Mus musculus); assay: In vitro percent inhibition of tumor necrosis factor, alpha secreted by macrophage at the dose 100 ug/mL; method in brief: as §3
[9] = target: T1, Tumor necrosis factor (Mus musculus); assay: In vitro percent inhibition of tumor necrosis factor, alpha secreted by macrophage at the dose 10 ug/mL; method in brief: as §3

Row | SMILES | inhibition at 1 µg/mL [1] [%] | inhibition at 1 µg/mL [2] [%] | inhibition at 10 µg/mL [3] [%] | inhibition at 10 µg/mL [4] [%] | inhibition at 100 µg/mL [5] [%] | inhibition at 100 µg/mL [6] [%] | inhibition [7] [%] | inhibition [8] [%] | inhibition [9] [%]
1 | O=C(O)c1ccc2ncc(C(=O)Nc3cccc(Cl)c3)c(O)c2c1 | 78.5 | 87.6 | 94.3 | 84.8 | 94.7 | 73.4 | – | – | –
2 | CN(C)CC(C)(C)CNC(=O)c1cnc2ccc(F)cc2c1O | 21.3 | -30.7 | 17.8 | 32.9 | 70.5 | 87.4 | – | – | –
3 | CN(C(=O)c1cnc2ccccc2c1O)c1ccccc1 | 17.7 | -7.55 | 8.46 | 24.9 | 32.4 | -9.33 | 7.59 | -1.33 | –
4 | CN(C)CCNC(=O)c1cnc2ccc(Br)cc2c1O | – | -19.6 | – | 31.6 | – | 99.7 | – | – | –
5 | CN(C)CCNC(=O)c1cnc2cc(Cl)ccc2c1O | – | 14 | – | 33.7 | – | 99.9 | – | – | –
6 | CSc1ccc2c(c1)c(O)c(C(=O)N(C)c1ccccc1)c(=O)n2C | 13.6 | 52 | 30.3 | 75.3 | 37.8 | 79.6 | 14.7 | 29.7 | 11.2
7 | CSc1ccc2ncc(C(=O)N(C)c3ccccc3)c(O)c2c1 | -47 | – | -144 | -155 | 65.6 | 96.3 | – | – | –
8 | CSc1ccc2c(O)c(C(=O)NCCN(C)C)cnc2c1 | – | 30.3 | – | 38.5 | – | 100 | – | – | –
9 | CN(C)CCNC(=O)c1cnc2ccc([N+](=O)[O-])cc2c1O | – | 41.5 | – | 53.2 | – | 99.9 | – | – | –
10 | O=C(O)c1ccc2ncc(C(=O)Nc3ccccc3)c(O)c2c1 | 82.5 | 71.3 | 80.6 | 57.5 | 48.5 | 39.8 | 15.2 | – | 15.5
11 | Cc1ccc2ncc(C(=O)N(C)c3ccccc3)c(O)c2c1 | – | -59.3 | – | -20 | – | -1.7 | – | – | –
12 | CN(C)CCNC(=O)c1cnc2ccccc2c1O | – | -14.4 | – | -6.94 | – | 73.6 | – | – | –
13 | O=C(Nc1ccc(N(CCO)CCO)cc1)c1cnc2ccccc2c1O | 38 | 45.8 | 75.8 | 61 | 88.5 | 99.1 | 1.82 | 30.4 | 12.1
14 | O=C(NCCO)c1cnc2cc(Cl)ccc2c1O | 21.3 | 42.5 | 29.1 | 49.8 | 53.3 | 93.8 | – | 77.7 | 6.06
15 | CCN(C(=O)c1cnc2c(C)cc(C)cc2c1O)c1ccccc1 | 4.49 | 31.9 | 36 | 35.5 | 87.5 | 64.2 | 46.3 | 47.6 | 29.7
16 | CSc1ccc2c(O)c(C(=O)N(C)c3ccccc3)cnc2c1 | 31.1 | 26.2 | 17 | 11.8 | 83.5 | 76 | 14.6 | 52.7 | 22.2
17 | CN(C(=O)c1cnc2cc(C(F)(F)F)ccc2c1O)c1ccccc1 | 39.8 | 54.7 | 6.41 | 4.11 | 64.9 | 93.6 | – | -3.57 | -5.45
18 | CN(C(=O)c1c(O)c2ccccc2n(C)c1=O)c1ccccc1 [ROQUINIMEX] | 0 | 58.1 | 24.6 | 70.6 | 62.7 | 78.5 | 9.95 | 27.3 | 18.2

Row | SMILES | inhibition at 1 µg/mL [1] [%] | inhibition at 1 µg/mL [2] [%] | inhibition at 10 µg/mL [3] [%] | inhibition at 10 µg/mL [4] [%] | inhibition at 100 µg/mL [5] [%] | inhibition at 100 µg/mL [6] [%] | inhibition [7] [%] | inhibition [8] [%] | inhibition [9] [%]
19 | CN(C(=O)c1cnc2cc(Cl)ccc2c1O)c1ccccc1 | -4.33 | -24.7 | -26.7 | -27.6 | 14.1 | 41.2 | 18.6 | 25.6 | 5.61
20 | COc1ccc2c(O)c(C(=O)NCCN(C)C)cnc2c1 | – | -40.7 | – | -15.3 | – | 92.8 | – | – | –
21 | CN(C)CCNC(=O)c1cnc2cc(F)ccc2c1O | – | -24.6 | – | -9 | – | 87.2 | – | – | –
22 | Cc1cc(C)c2ncc(C(=O)N(C)c3ccccc3)c(O)c2c1 | – | 1.84 | – | 12.9 | – | 47.1 | – | – | –
23 | O=C(O)c1ccc(NC(=O)c2cnc3ccccc3c2O)cc1 | -1.94 | 28.6 | 4.33 | 38.8 | 28 | -20.9 | 31.2 | 27.5 | 5.61
24 | Cc1ccc2ncc(C(=O)NCCN(C)C)c(O)c2c1 | – | -27.5 | – | -11.2 | – | 94.9 | – | – | –
25 | CSc1cccc2c(O)c(C(=O)NCCN(C)C)cnc12 | – | 32 | – | 69.1 | – | 99.9 | – | – | –
26 | CN(C(=O)c1cnc2cc(F)ccc2c1O)c1ccccc1 | 4 | -46.8 | 12.5 | -21.5 | -127 | 17.1 | – | – | –
27 | CCCN(CCC)C(=O)c1cnc2cc(Cl)ccc2c1O | -3.57 | 42.1 | 18.1 | 49.5 | 12.6 | 51.2 | 14.7 | -4.03 | 18.4
28 | COc1ccc2c(O)c(C(=O)N(C)c3ccccc3)cnc2c1 | 41.3 | 36.5 | 24.9 | 29.3 | 57.5 | 53.7 | 12.1 | 35.7 | 35.7
29 | CN(C)CC(C)(C)CNC(=O)c1cnc2cc(F)ccc2c1O | – | 20.8 | – | 37.2 | – | 96.3 | – | – | –
30 | Cc1cc(C)c2ncc(C(=O)NCCN(C)C)c(O)c2c1 | – | 0.95 | – | 38.5 | – | 99.6 | – | – | –
31 | O=C(Nc1ccccc1)c1cnc2cc(Cl)ccc2c1O | -2.65 | 16.7 | 12.3 | 32.6 | 27.1 | 22.3 | 10.5 | 23.1 | 10.4
32 | O=C(O)c1ccc(NC(=O)c2cnc3ccc(Cl)cc3c2O)cc1 | 17.8 | 12.7 | 52.9 | 61.5 | 87 | 98.9 | 0.78 | -5.35 | 32.1
33 | CSc1cccc2c(O)c(C(=O)N(C)c3ccccc3)cnc12 | -2.46 | 11.4 | 36.5 | 52.4 | 71.7 | 81.7 | 2.08 | -9.52 | –
34 | COc1ccc2c(O)c(C(=O)NCC(C)(C)CN(C)C)cnc2c1 | 48.8 | 32.6 | 72.3 | 29.4 | 91.6 | 98.5 | – | – | –
35 | CSc1ccc2ncc(C(=O)NCCN(C)C)c(O)c2c1 | -4.33 | -182 | -9.69 | -42.6 | 87.7 | 98.2 | – | – | –

— ChEMBL document CHEMBL1139610, “Design, synthesis, and biological evaluation of novel 4-hydro-quinoline-3-carboxamide derivatives as an immunomodulator” (2005)
